# In article PMC8742645 (Clinical and Translational Science, 2021):
# Where “and” joins values, the source holds several entries; their conditions need not be identical. Identical values can stand only once. Like-named read-outs stand apart in the source and are kept apart here. Marks after values point to notes of the source that are not given here.
# Assays:
# [1] = DDI trial with CYP450 enzyme substrate cocktail, steady state; ref unpublished data, Schiller, Huth, Schuhler, Drollmann, Kaul, Woessner, et al. 2021; cited from earlier work
# [2] = format: in vivo, human; settings: for Vd: 100 µg; for half-life / Tmax: whole blood; for half-life: t 1/2, arithmetic mean; for Tmax: po
# How it was run: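 Healthy adults, open-label single-sequence three-period crossover. Oral doses: 50 mg alone (day 3, 1 h after 240 ml 10% glucose), 20 mg 1 h after 240 ml grapefruit juice, and 20 mg 1 h after the second ritonavir 100 mg dose. Stable-isotope-labelled i.v. microtracer 100 µg given 2 h post-oral in periods 1 and 3. Blood measured by LC-MS/MS; dose-normalised; mixed-ANOVA geometric mean ratios.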
# Caco-2 cells = test: Caco-2 permeability of remibrutinib; format: in vitro ADME; settings: Caco-2, passive
# How it was run: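 Human Caco-2 cell system, also used to test the compound as a substrate of ATP-binding cassette efflux transporters (P-gp). Passive apparent permeability (Papp, cm/s) was taken from these experiments to predict the fraction absorbed (Fa) in the PBPK model.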
# CYP2B6 = target: T1, CYP2B6 (Homo sapiens, UniProt P20813); test: Recombinant human CYP enzyme kinetics; format: in vitro ADME
# T1 sequence (P20813 1-491): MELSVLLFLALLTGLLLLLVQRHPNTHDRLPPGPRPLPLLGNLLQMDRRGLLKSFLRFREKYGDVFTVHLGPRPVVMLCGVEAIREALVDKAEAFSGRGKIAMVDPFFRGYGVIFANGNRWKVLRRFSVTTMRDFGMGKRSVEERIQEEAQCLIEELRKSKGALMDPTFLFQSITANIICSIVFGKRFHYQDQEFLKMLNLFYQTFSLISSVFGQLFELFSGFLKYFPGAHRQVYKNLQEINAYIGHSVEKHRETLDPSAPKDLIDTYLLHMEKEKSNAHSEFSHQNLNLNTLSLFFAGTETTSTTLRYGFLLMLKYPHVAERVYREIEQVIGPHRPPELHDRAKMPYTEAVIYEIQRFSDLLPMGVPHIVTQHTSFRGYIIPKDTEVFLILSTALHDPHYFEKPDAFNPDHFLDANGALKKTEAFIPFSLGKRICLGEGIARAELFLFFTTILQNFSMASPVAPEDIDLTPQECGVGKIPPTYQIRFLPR
# CYP2C19 = CYP2C19 (Homo sapiens, UniProt P33261); test: Recombinant human CYP enzyme kinetics; format: in vitro ADME
# Sequence of CYP2C19 (P33261 whole entry): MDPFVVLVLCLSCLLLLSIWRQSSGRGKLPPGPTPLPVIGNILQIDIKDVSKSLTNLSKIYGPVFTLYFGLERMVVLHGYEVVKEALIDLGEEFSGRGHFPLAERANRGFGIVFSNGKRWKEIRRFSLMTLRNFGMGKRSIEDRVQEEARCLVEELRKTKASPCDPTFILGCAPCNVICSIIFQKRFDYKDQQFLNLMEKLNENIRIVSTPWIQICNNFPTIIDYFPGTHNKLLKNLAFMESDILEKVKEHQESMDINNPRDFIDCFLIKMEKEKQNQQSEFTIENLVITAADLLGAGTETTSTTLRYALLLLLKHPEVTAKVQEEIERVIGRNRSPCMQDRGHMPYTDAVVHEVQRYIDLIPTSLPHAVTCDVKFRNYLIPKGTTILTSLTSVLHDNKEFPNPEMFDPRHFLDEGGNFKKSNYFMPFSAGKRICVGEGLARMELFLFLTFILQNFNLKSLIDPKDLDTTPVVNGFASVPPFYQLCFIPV
# [3] = system: hepatic uptake transporters; test: Cellular uptake in suspensions of cryo-preserved human hepatocytes; format: in vitro ADME; settings: suspended human hepatocytes
# P-gp = P-gp (Homo sapiens, UniProt P08183); test: Efflux transporter substrate assessment in Caco-2 cells; format: in vitro ADME
# Sequence of P-gp (P08183 whole entry): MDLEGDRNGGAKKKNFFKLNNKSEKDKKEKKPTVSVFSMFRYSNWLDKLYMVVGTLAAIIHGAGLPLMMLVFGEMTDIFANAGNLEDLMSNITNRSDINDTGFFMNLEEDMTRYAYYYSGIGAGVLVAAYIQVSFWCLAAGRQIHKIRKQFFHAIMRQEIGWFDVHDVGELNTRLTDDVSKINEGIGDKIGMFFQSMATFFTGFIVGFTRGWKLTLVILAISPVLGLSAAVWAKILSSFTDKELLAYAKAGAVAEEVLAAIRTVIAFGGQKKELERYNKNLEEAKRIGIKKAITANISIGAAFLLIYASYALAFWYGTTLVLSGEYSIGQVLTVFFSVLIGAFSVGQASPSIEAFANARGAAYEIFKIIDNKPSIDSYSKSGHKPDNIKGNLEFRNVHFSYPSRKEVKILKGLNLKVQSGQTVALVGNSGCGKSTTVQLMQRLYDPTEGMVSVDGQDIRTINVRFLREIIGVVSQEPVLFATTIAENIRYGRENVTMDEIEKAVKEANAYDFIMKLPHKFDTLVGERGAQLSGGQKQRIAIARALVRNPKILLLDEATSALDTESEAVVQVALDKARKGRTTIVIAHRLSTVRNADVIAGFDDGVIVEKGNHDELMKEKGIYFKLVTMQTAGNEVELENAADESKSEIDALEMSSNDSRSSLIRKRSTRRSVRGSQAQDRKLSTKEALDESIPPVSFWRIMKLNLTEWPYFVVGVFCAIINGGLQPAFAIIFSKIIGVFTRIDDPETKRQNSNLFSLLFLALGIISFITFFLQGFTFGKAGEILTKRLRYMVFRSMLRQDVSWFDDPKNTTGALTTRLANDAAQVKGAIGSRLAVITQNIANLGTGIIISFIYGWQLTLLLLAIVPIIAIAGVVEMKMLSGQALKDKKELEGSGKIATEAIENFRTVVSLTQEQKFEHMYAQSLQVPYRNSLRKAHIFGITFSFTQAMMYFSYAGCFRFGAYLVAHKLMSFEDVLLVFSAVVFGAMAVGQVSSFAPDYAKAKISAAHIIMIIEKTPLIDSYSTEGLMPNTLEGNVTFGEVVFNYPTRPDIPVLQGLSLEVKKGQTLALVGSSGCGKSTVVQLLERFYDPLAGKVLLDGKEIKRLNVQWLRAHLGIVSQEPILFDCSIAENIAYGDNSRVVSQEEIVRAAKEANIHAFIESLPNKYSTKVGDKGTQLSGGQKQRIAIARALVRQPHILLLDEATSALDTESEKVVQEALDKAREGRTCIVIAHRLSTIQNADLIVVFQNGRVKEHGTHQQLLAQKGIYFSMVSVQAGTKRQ
# CYP3A4/5 = test: Correlation analysis with HLM from 16 individual donors; format: in vitro ADME, human
# [4] = Clinical DDI study: safety; format: in vivo, human
# CYP3A4 = CYP3A4 (Homo sapiens, UniProt P08684); format: in vitro ADME
# Sequence of CYP3A4 (P08684 whole entry): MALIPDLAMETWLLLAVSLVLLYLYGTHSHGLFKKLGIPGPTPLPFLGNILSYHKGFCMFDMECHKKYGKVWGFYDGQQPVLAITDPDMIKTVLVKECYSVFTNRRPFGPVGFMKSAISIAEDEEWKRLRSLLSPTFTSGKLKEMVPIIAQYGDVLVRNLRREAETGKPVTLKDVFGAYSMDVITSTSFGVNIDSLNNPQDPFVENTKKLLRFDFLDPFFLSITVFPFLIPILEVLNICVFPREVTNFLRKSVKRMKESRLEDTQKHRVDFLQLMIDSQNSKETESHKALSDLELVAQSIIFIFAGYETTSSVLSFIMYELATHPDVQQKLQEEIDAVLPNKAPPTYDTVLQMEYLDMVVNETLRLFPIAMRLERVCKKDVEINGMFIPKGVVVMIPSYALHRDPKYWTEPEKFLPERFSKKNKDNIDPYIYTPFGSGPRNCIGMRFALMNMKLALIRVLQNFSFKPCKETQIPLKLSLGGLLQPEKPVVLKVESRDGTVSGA
# [5] = rat in vivo; ref data on file, Novartis; cited from earlier work
# [6] = Single and multiple ascending dose study, observed PK; format: in vivo, human
# human liver microsomes = test: Oxidative metabolism kinetics in pooled HLM; format: in vitro ADME
# CYP3A5 = CYP3A5 (Homo sapiens, UniProt P20815); test: Recombinant human CYP enzyme kinetics; format: in vitro ADME
# Sequence of CYP3A5 (P20815 whole entry): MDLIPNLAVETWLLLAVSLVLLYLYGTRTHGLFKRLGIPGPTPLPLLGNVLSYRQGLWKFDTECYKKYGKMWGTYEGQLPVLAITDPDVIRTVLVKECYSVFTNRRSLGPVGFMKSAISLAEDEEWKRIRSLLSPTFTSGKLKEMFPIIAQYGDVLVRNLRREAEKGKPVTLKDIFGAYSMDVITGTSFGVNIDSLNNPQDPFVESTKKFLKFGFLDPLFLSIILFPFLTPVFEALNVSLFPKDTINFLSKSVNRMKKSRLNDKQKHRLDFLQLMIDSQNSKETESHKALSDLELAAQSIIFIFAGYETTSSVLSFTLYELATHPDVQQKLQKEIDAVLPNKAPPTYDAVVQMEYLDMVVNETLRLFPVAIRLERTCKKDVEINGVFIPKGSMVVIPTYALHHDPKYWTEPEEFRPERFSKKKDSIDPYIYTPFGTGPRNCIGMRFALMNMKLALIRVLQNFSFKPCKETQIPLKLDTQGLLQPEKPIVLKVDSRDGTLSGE
# [7] = i.v., Period 1 remibrutinib alone day 3, Geo-mean (%CV)
# [8] = i.v., Period 3 remibrutinib + ritonavir, Geo-mean (%CV)
# [9] = oral, Period 1 alone 50 mg Day 3, Mean (SD)
# [10] = oral, Period 2 20 mg + GFJ Day 5, Mean (SD)
# [11] = oral, Period 3 20 mg + RTV Day 7, Mean (SD)
# [12] = p.o., Period 1 remibrutinib alone, adjusted Geo-mean, 90% CI
# [13] = p.o., Period 2 remibrutinib + grapefruit juice, adjusted Geo-mean, 90% CI
# [14] = p.o., Period 3 remibrutinib + ritonavir, adjusted Geo-mean, 90% CI
# [15] = p.o., grapefruit juice vs alone, Geo mean ratio, 90% CI
# [16] = p.o., ritonavir vs alone, Geo-mean ratio, 90% CI
compound,measurement,setting,value
C=CC(=O)N(C)CCOc1c(N)ncnc1-c1cc(F)cc(NC(=O)c2ccc(C3CC3)cc2F)c1C [remibrutinib],observed AUCtau,[1],916 ng·h/mL
same,observed Cmax,[1],334 ng/mL
same,F (absolute bioavailability),[2]; Observed mean,33.8 ± 11.5%
same,F inhibited,"[2]; Observed mean, bioavailability in the presence of ritonavir",80.9% and 80.9 ± 11.5%
same,Fg,"[2]; Observed mean, from grapefruit juice AUC ratio",78.9% and 78.9 ± 15.6%
same,Fa,"[2]; Observed, calculated Fa = F/Fg/Fh",86.9% and 86.9^e %
same,Fh,"[2]; Observed, calculated Fh = AUCratio,iv/(AUCratio,po * Fg), ritonavir DDI study",49.3^d %
same,fm (CYP3A4),"[2]; Observed, from i.v. exposure increase with ritonavir",40%
same,CYP3A4-mediated hepatic first-pass metabolism (100%-Fh),[2]; calculated,50.7%
same,product of Fg and Fh,[2]; calculated / clinically determined values,39%
same,Vd,"[2]; human, blood, intravenous",0.81 ± 0.22 L/kg
same,Vd,"[2]; human, blood, iv",63.1 L
same,clearance,"[2]; human, blood, iv, 0.1 mg",1170 mL/min
same,systemic CL as share of hepatic blood flow (87 L/h),"[2]; human, in vivo",~ 80%
same,half-life,"[2]; human, oral, 50 mg, remibrutinib alone",6.58 h
same,half-life,"[2]; human, oral, with RTV",12.1 h
same,half-life,"[2]; human, oral, with grapefruit juice",7.13 h
same,Tmax,"[2]; human, 50 mg, median, remibrutinib alone",1 h
same,Tmax,"[2]; human, 50 mg, minimum-maximum, remibrutinib alone",0.5 to 2.5 h
same,Tmax,"[2]; human, median, with RTV",0.72 h
same,Tmax,"[2]; human, median, with grapefruit juice",0.73 h
same,Tmax,"[2]; human, minimum-maximum, with RTV",0.5 to 1.5 h
same,Tmax,"[2]; human, minimum-maximum, with grapefruit juice",0.5 to 2 h
same,AUC0-24 h norm by dose,[2]; [7],14.2 (21.8%) h*ng/ml/mg
same,AUCinf norm by dose,[2]; [7],14.5 (17.9%) h*ng/ml/mg
same,AUClast norm by dose,[2]; [7],13.9 (22.3%) h*ng/ml/mg
same,AUC0-24 h norm by dose,[2]; [8],23.8 (31.0%) h*ng/ml/mg
same,AUCinf norm by dose,[2]; [8],24.8 (33.3%) h*ng/ml/mg
same,AUClast norm by dose,[2]; [8],23.5 (31.0%) h*ng/ml/mg
same,"AUC0-24 h norm by dose, Ratio period 3 / period 1","[2]; i.v., ritonavir vs alone",1.67
same,"AUCinf norm by dose, Ratio period 3 / period 1","[2]; i.v., ritonavir vs alone",1.70
same,"AUClast norm by dose, Ratio period 3 / period 1","[2]; i.v., ritonavir vs alone",1.68
same,"Cmax norm by dose, Ratio period 3 / period 1","[2]; i.v., ritonavir vs alone",0.89
same,AUC0-24 h norm by dose,[2]; [9],4.89 ng·h/mL/mg
same,Cmax norm by dose,[2]; [9],2.77 ng/mL/mg
same,AUC0-24 h norm by dose,[2]; [10],6.28 ng·h/mL/mg
same,Cmax norm by dose,[2]; [10],3.27 ng/mL/mg
same,AUC0-24 h norm by dose,[2]; [11],20.3 ng·h/mL/mg
same,Cmax norm by dose,[2]; [11],9.00 ng/mL/mg
same,AUC0-24 h norm by dose,[2]; [12],"4.49 (3.83, 5.26) h*ng/ml/mg"
same,AUCinf norm by dose,[2]; [12],"4.66 (3.92, 5.54) h*ng/ml/mg"
same,AUClast norm by dose,[2]; [12],"4.37 (3.73, 5.13) h*ng/ml/mg"
same,Cmax norm by dose,[2]; [12],"2.45 (1.99, 3.02) ng/ml/mg"
same,AUC0-24 h norm by dose,[2]; [13],"5.80 (4.95, 6.80) h*ng/ml/mg"
same,AUCinf norm by dose,[2]; [13],"5.98 (4.97, 7.19) h*ng/ml/mg"
same,AUClast norm by dose,[2]; [13],"5.80 (4.93, 6.81) h*ng/ml/mg"
same,Cmax norm by dose,[2]; [13],"3.03 (2.45, 3.75) ng/ml/mg"
same,AUC0-24 h norm by dose,[2]; [14],"19.2 (16.4, 22.5) h*ng/ml/mg"
same,AUCinf norm by dose,[2]; [14],"20.1 (16.9, 23.8) h*ng/ml/mg"
same,AUClast norm by dose,[2]; [14],"19.7 (16.7, 23.1) h*ng/ml/mg"
same,Cmax norm by dose,[2]; [14],"8.15 (6.59, 10.1) ng/ml/mg"
same,"AUCinf norm by dose, Ratio period 2 / period 1",[2]; [15],"1.28 (1.09, 1.51)"
same,"AUClast norm by dose, Ratio period 2 / period 1",[2]; [15],"1.33 (1.19, 1.47)"
same,"AUCinf norm by dose, Ratio period 3 / period 1",[2]; [16],"4.31 (3.76, 4.94)"
same,"AUClast norm by dose, Ratio period 3 / period 1",[2]; [16],"4.50 (4.05, 4.99)"
same,passive permeability (Papp),Caco-2 cells,16.5 10^-6 cm/s
same,"fm,CYP (contribution to oxidative hepatic metabolism)",CYP2B6,0.3%
same,"fm,CYP (contribution to oxidative hepatic metabolism)",CYP2C19,1%
same,uptake clearance with inhibitors of hepatic uptake transporters,[3],not affected
same,P-gp substrate,P-gp,identified as a P‐gp substrate
same,"correlation of metabolism rate with CYP3A4/5 activity, R",CYP3A4/5; midazolam,0.989
same,"correlation of metabolism rate with CYP3A4/5 activity, R",CYP3A4/5; testosterone,0.986
same,tolerability,"[4]; alone, with grapefruit juice, or with RTV, healthy participants",well‐tolerated
same,"SAEs, deaths, high-grade AEs",[4]; during the trial,"No SAEs, deaths, or AEs of high‐grade severity"
same,"clinical laboratory evaluations, vital signs, ECG",[4]; except isolated AE of mildly increased white blood cell count in one participant,no clinically relevant changes
same,AEs rated grade 1 of all AEs,[4]; occurring in 5 [29.4%] participants,13/14
same,Vmax,CYP3A4; CYP3A4,16.3 pmol/min/pmol CYP
same,Km,"CYP3A4; read-out: Km,u, CYP3A4, unbound",1.51 µM
same,excretion of unchanged remibrutinib into the bile,[5],0.4 % of the dose
same,AUC ratio day 12 to day 1,[6]; declining over dose range 10-600 mg (TMDD effect),4.86 to 1.14
same,fractional contribution of renal excretion to elimination,[6]; humans,about 1.8%
same,apparent intrinsic affinity (Kmapp),human liver microsomes,5.43 µM
same,maximal rate of metabolism (Vmax),human liver microsomes,560.7 pmol/min/mg protein
same,"fm,CYP (contribution to oxidative hepatic metabolism)",CYP3A5,0.8%
